The results in this text go back to ChEMBL document CHEMBL4261491, “Synthesis and synergistic antifungal effects of monoketone derivatives of curcumin against fluconazole-resistant Candida spp” (Medchemcomm, 2017).

SMILES strings stand for the structures. Converted amounts (≈) assume the structure as drawn. Some results are limits rather than exact numbers.

Series [1] has as its system Candida tropicalis. In words: Antifungal activity against fluconazole-resistant Candida tropicalis clinical isolate 087 in presence of 8 ug/ml fluconazole by broth microdilution method. The format is functional. The following applies: for MIC80: Candida tropicalis, isolate 087. A digest of the protocol: (§1)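 Broth microdilution per CLSI/NCCLS M27-A2 against FLC-resistant clinical isolates. MIC80 read for each compound alone and with fluconazole at 8.0 μg ml–1. C. albicans ATCC 90028 served as quality control. Curcumin was the positive control.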

Series [2] relates to Candida albicans. Kind of series: Antifungal activity against fluconazole-resistant Candida albicans clinical isolate 103 in presence of 8 ug/ml fluconazole by broth microdilution method. The following applies: for MIC80: Candida albicans, isolate 103. It is filed as functional. Summed up:
as §1
(In broth dilution the organism is exposed to a series of concentrations in liquid medium.)

For series [3], the system named is Pichia kudriavzevii. Kind of series: Antifungal activity against fluconazole-resistant Candida krusei clinical isolate 2159 in presence of 8 ug/ml fluconazole by broth microdilution method. It is filed as functional. Particulars: for MIC80: Pichia kudriavzevii, isolate 2159. Summed up:
as §1

Series [4] concerns Pichia kudriavzevii. Kind of series: Antifungal activity against fluconazole-resistant Candida krusei clinical isolate 2159 by broth microdilution method. It is filed as functional. A digest of the protocol:
as §1

Series [5] relates to Candida tropicalis. In words: Antifungal activity against fluconazole-resistant Candida tropicalis clinical isolate 087 by broth microdilution method. The format is functional. Summed up:
as §1

In series [6] the test system is Candida albicans. In words: Antifungal activity against fluconazole-resistant Candida albicans clinical isolate 103 by broth microdilution method. It is filed as functional. A digest of the protocol: as §1
Series [7] is described as follows: Cytotoxicity against HUVEC assessed as cell viability at 16 ug/ml after 24 hrs by MTT assay relative to control. The following applies: human, HUVEC cells; read-out: Activity. It is filed as cell-based. Summed up:
(§2)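 HUVECs grown in DMEM with 10% FCS and 100 μg ml–1 streptomycin, 5% CO2, 37 °C. Cells exposed to compounds at 16 and 32 μg ml–1 for 24 h, then incubated with MTT solution (5 mg ml–1) for 3 h. Optical density read at 570 nm. Viability expressed as percentage relative to drug-free control.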
(In general: Tetrazolium dyes change colour on reduction, which living cells bring about.)

Series [8] is described as follows: Cytotoxicity against HUVEC assessed as cell viability at 32 ug/ml after 24 hrs by MTT assay relative to control. The format is cell-based. Particulars: human, HUVEC cells; read-out: Activity. A digest of the protocol:
as §2

On to `COc1cccc(/C=C2\CC/C(=C\c3cccc(OC)c3OC)C2=O)c1OC`, for which the “fractional inhibitory concentration index (FICI)” value with Candida tropicalis [1], with Candida albicans [2] and with Pichia kudriavzevii [3] was above 1.06 each time. For the same molecule, the MIC80 in the series on Candida tropicalis [1], with Candida albicans [2], with Pichia kudriavzevii [3], in the series on Pichia kudriavzevii [4], in the series with Candida tropicalis [5] and in the series with Candida albicans [6] was above 64 µg/mL each time.
On to `COc1ccc(/C=C2\CC/C(=C\c3ccc(OC)cc3)C2=O)cc1`, for which the “fractional inhibitory concentration index (FICI)” value in the series on Candida tropicalis [1] is reported as 1.06; in the series on Candida albicans [2], above 1.06; with Pichia kudriavzevii [3], above 1.06. Further, the MIC80 with Candida tropicalis [1] is 64 µg/mL; with Candida albicans [2], above 64 µg/mL; in the series with Pichia kudriavzevii [3] it was above 64 µg/mL; in the series on Pichia kudriavzevii [4], above 64 µg/mL; with Candida tropicalis [5] it was above 64 µg/mL; against Candida albicans [6], above 64 µg/mL.
With `O=C(/C=C/c1ccc(Cl)cc1)/C=C/c1ccc(Cl)cc1`, the “fractional inhibitory concentration index (FICI)” value with Candida tropicalis [1] is on record as 0.313; in the series on Candida albicans [2], above 1.06; in the series with Pichia kudriavzevii [3], above 1.06. In addition, the MIC80 in the series with Candida tropicalis [1] is 16 µg/mL; in the series on Candida albicans [2], above 64 µg/mL; in the series with Pichia kudriavzevii [3], above 64 µg/mL; with Pichia kudriavzevii [4], above 64 µg/mL; against Candida tropicalis [5], above 64 µg/mL; against Candida albicans [6], above 64 µg/mL.
For the molecule `O=C(/C=C/c1ccc(Cl)cc1Cl)/C=C/c1ccc(Cl)cc1Cl`, the “fractional inhibitory concentration index (FICI)” value with Candida tropicalis [1] is recorded as 0.313; in the series on Candida albicans [2] it was above 1.06; with Pichia kudriavzevii [3], above 1.06. Further, the MIC80 is 16 µg/mL in the series on Candida tropicalis [1]; above 64 µg/mL with Candida albicans [2]; above 64 µg/mL with Pichia kudriavzevii [3]; above 64 µg/mL in the series with Pichia kudriavzevii [4]; above 64 µg/mL in the series with Candida tropicalis [5]; above 64 µg/mL with Candida albicans [6].
As to `COc1ccc(/C=C/C(=O)/C=C/c2ccc(OC)c(OC)c2)cc1OC`, the results for the “fractional inhibitory concentration index (FICI)” value in the series on Candida tropicalis [1], in the series with Candida albicans [2] and in the series with Pichia kudriavzevii [3] were 0.125, above 1.06 and above 1.06, respectively. Moreover, the MIC80 is 4 µg/mL in the series on Candida tropicalis [1]; above 64 µg/mL with Candida albicans [2]; above 64 µg/mL with Pichia kudriavzevii [3]; above 64 µg/mL against Pichia kudriavzevii [4]; above 64 µg/mL with Candida tropicalis [5]; above 64 µg/mL with Candida albicans [6]. The viability at 24 h, 16 ug/ml in series [7] stood at 67%. Besides, in series [8], the viability at 24 h, 32 ug/ml was found to be 55%.
In the case of `COc1ccc(/C=C/C(=O)/C=C/c2ccc(OC)cc2)cc1`, the “fractional inhibitory concentration index (FICI)” value with Candida tropicalis [1], with Candida albicans [2] and with Pichia kudriavzevii [3] was above 1.06 throughout. Besides, the MIC80 in the series on Candida tropicalis [1], with Candida albicans [2], with Pichia kudriavzevii [3], against Pichia kudriavzevii [4], against Candida tropicalis [5] and with Candida albicans [6] was above 64 µg/mL in each case.
On to `COc1cc(/C=C/C(=O)CC(=O)/C=C/c2ccc(O)c(OC)c2)ccc1O` [CURCUMIN], for which the “fractional inhibitory concentration index (FICI)” value in the series with Candida tropicalis [1], in the series on Candida albicans [2] and with Pichia kudriavzevii [3] was 0.188 throughout. Besides, the MIC80 with Candida tropicalis [1], in the series with Candida albicans [2] and with Pichia kudriavzevii [3] was 8 µg/mL in each case. For the same molecule, the viability at 24 h, 16 ug/ml in series [7] was 80%. Further, the viability at 24 h, 32 ug/ml in series [8] is 22%.
Regarding `O=C1/C(=C/c2ccc(O)cc2)CC/C1=C\c1ccc(O)cc1`, the “fractional inhibitory concentration index (FICI)” value in the series on Candida tropicalis [1] is given as 0.188; in the series with Candida albicans [2] it was above 1.06; in the series with Pichia kudriavzevii [3], above 1.06. For the same molecule, the MIC80 is 8 µg/mL with Candida tropicalis [1]; above 64 µg/mL with Candida albicans [2]; above 64 µg/mL in the series with Pichia kudriavzevii [3]; above 64 µg/mL against Pichia kudriavzevii [4]; above 64 µg/mL with Candida tropicalis [5]; above 64 µg/mL in the series on Candida albicans [6]. Also, the viability at 24 h, 16 ug/ml in series [7] was determined as 69%. For the same molecule, the viability at 24 h, 32 ug/ml in series [8] stood at 60%.
In the case of `COc1ccc(/C=C/C(=O)/C=C/c2ccc(OC)c(O)c2)cc1O`, the “fractional inhibitory concentration index (FICI)” value is reported as 0.188 with Candida tropicalis [1], 0.563 with Candida albicans [2] and above 1.06 in the series on Pichia kudriavzevii [3]. In addition, the MIC80 in the series on Candida tropicalis [1] was 8 µg/mL; in the series with Candida albicans [2], 32 µg/mL; in the series with Pichia kudriavzevii [3], above 64 µg/mL; in the series with Pichia kudriavzevii [4], above 64 µg/mL; with Candida tropicalis [5] it was above 64 µg/mL; with Candida albicans [6], above 64 µg/mL.
Regarding `CN(C)c1ccc(/C=C/C(=O)/C=C/c2ccc(N(C)C)cc2)cc1`, the “fractional inhibitory concentration index (FICI)” value in the series with Candida tropicalis [1] is on record as 0.563; with Candida albicans [2] it was above 1.06; in the series on Pichia kudriavzevii [3], above 1.06. The MIC80 is 32 µg/mL in the series with Candida tropicalis [1]; above 64 µg/mL in the series with Candida albicans [2]; above 64 µg/mL in the series with Pichia kudriavzevii [3]; above 64 µg/mL against Pichia kudriavzevii [4]; above 64 µg/mL in the series on Candida tropicalis [5]; above 64 µg/mL against Candida albicans [6].
For the molecule `O=C(/C=C/c1ccc(Br)cc1)/C=C/c1ccc(Br)cc1`, the “fractional inhibitory concentration index (FICI)” value is listed as 0.563 in the series on Candida tropicalis [1], above 1.06 in the series on Candida albicans [2] and above 1.06 in the series on Pichia kudriavzevii [3]. The MIC80 in the series on Candida tropicalis [1] was 32 µg/mL; in the series on Candida albicans [2], above 64 µg/mL; in the series with Pichia kudriavzevii [3] it was above 64 µg/mL; in the series with Pichia kudriavzevii [4], above 64 µg/mL; in the series with Candida tropicalis [5], above 64 µg/mL; in the series with Candida albicans [6] it was above 64 µg/mL.
As to `O=C(/C=C/c1ccc(Cl)c(Cl)c1)/C=C/c1ccc(Cl)c(Cl)c1`, the “fractional inhibitory concentration index (FICI)” value in the series with Candida tropicalis [1], in the series with Candida albicans [2] and in the series on Pichia kudriavzevii [3] was above 1.06 each time. The MIC80 in the series on Candida tropicalis [1], with Candida albicans [2], in the series on Pichia kudriavzevii [3], with Pichia kudriavzevii [4], in the series with Candida tropicalis [5] and against Candida albicans [6] was above 64 µg/mL in each case.
`COc1ccc(/C=C2\CC/C(=C\c3ccc(OC)c(OC)c3)C2=O)cc1OC`: the “fractional inhibitory concentration index (FICI)” value was 0.313 in the series on Candida tropicalis [1], above 1.06 with Candida albicans [2] and above 1.06 in the series with Pichia kudriavzevii [3]. Also, the MIC80 was 16 µg/mL with Candida tropicalis [1]; above 64 µg/mL in the series with Candida albicans [2]; above 64 µg/mL with Pichia kudriavzevii [3]; above 64 µg/mL against Pichia kudriavzevii [4]; above 64 µg/mL in the series on Candida tropicalis [5]; above 64 µg/mL with Candida albicans [6].
Take `O=C(/C=C/c1ccco1)/C=C/c1ccco1`: the “fractional inhibitory concentration index (FICI)” value was 0.313 in the series on Candida tropicalis [1], above 1.06 in the series on Candida albicans [2] and above 1.06 with Pichia kudriavzevii [3]. For the same molecule, the MIC80 in the series with Candida tropicalis [1] is 16 µg/mL; with Candida albicans [2] it was above 64 µg/mL; in the series with Pichia kudriavzevii [3], above 64 µg/mL; with Pichia kudriavzevii [4], above 64 µg/mL; in the series with Candida tropicalis [5], above 64 µg/mL; against Candida albicans [6] it was above 64 µg/mL.
In the case of `O=C(/C=C(O)/C=C/c1ccc(O)c(O)c1)/C=C/c1ccc(O)c(O)c1`, the “fractional inhibitory concentration index (FICI)” value came out at 0.125 in the series on Candida tropicalis [1], 0.125 with Candida albicans [2] and 0.563 with Pichia kudriavzevii [3]. The MIC80 turned out to be 4 µg/mL in the series on Candida tropicalis [1]; 4 µg/mL in the series with Candida albicans [2]; 2 µg/mL with Pichia kudriavzevii [3]; 4 µg/mL (≈ 11.8 µM) against Pichia kudriavzevii [4]; 64 µg/mL (≈ 188 µM) in the series on Candida tropicalis [5]; 64 µg/mL (≈ 188 µM) in the series with Candida albicans [6].
As to `O=C(/C=C/c1c(Cl)cccc1Cl)/C=C/c1c(Cl)cccc1Cl`, the “fractional inhibitory concentration index (FICI)” value with Candida tropicalis [1], in the series with Candida albicans [2] and with Pichia kudriavzevii [3] was above 1.06 in each case. The MIC80 with Candida tropicalis [1], with Candida albicans [2], with Pichia kudriavzevii [3], with Pichia kudriavzevii [4], against Candida tropicalis [5] and with Candida albicans [6] was above 64 µg/mL throughout.
Regarding `O=C1/C(=C/c2ccc3c(c2)OCO3)CC/C1=C\c1ccc2c(c1)OCO2`, the results for the “fractional inhibitory concentration index (FICI)” value in the series with Candida tropicalis [1], in the series on Candida albicans [2] and in the series with Pichia kudriavzevii [3] were 1.06, above 1.06 and above 1.06, respectively. Further, the MIC80 was 64 µg/mL with Candida tropicalis [1]; above 64 µg/mL in the series with Candida albicans [2]; above 64 µg/mL in the series on Pichia kudriavzevii [3]; above 64 µg/mL with Pichia kudriavzevii [4]; above 64 µg/mL with Candida tropicalis [5]; above 64 µg/mL with Candida albicans [6].
For the molecule `CN(C)c1ccc(/C=C2\CC/C(=C\c3ccc(N(C)C)cc3)C2=O)cc1`, the “fractional inhibitory concentration index (FICI)” value in the series on Candida tropicalis [1] is on record as 1.06; in the series with Candida albicans [2], above 1.06; with Pichia kudriavzevii [3], above 1.06. In addition, the MIC80 in the series with Candida tropicalis [1] is 64 µg/mL; with Candida albicans [2] it was above 64 µg/mL; in the series on Pichia kudriavzevii [3], above 64 µg/mL; with Pichia kudriavzevii [4] it was above 64 µg/mL; in the series on Candida tropicalis [5], above 64 µg/mL; in the series with Candida albicans [6], above 64 µg/mL.

In general, MIC80 refers to the lowest concentration that inhibits either 80% of growth or 80% of the strains tested, depending on the study.
